Tests used:
human neutrophils = test: Human NET assay; format: cell-based; conditions: S. aureus, 5 bacteria per neutrophil, versus vehicle
In short: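 S. aureus was grown 20 h shaking in LB at 37 °C, washed in ice-cold PBS and added at 5× MOI for 3 h at 37 °C. Cells were fixed in 2% PFA and stained with Hoechst 33342. Confocal imaging was used, with algorithmic classification as lobulated, delobulated or diffused NETs, from 60 fields across 3 wells per treatment.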

mouse neutrophils = test: Mouse NET assay; format: cell-based; conditions: 10 µM pre-treatment, ionomycin
In short: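 Mouse peripheral blood neutrophils were isolated by density centrifugation plus hypotonic lysis (>90% pure). They were settled 15 min on uncoated glass-bottom wells in RPMI/10 mM HEPES at 37 °C, given compound or vehicle for 20 min, then stimulated with 4 µM ionomycin for 2 h at 37 °C. Cells were fixed in 2% PFA overnight at 4 °C, permeabilised, blocked, and stained with anti-citrullinated H3 (0.3 µg/mL, overnight 4 °C), a fluorescent secondary and Hoechst 33342. Fluorescence microscopy was used for blinded scoring of H3Cit+ cells and spread NETs by nuclear morphology.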

[1] = test system: panel of 50 unrelated proteins; test: Off-target panel
[2] = test system: histone deacetylases 1–11; test: Histone deacetylase selectivity; format: biochemical; conditions: for inhibition of histone deacetylases 1–11: at 100 µM; for Activation of HDACs: up to 100 µM
PAD4 = PAD4 (Homo sapiens, UniProt Q9UM07); test: PAD4 FP binding assay; conditions: 10 nM GSK215, mean of replicates
Chain of PAD4 (Q9UM07 whole entry): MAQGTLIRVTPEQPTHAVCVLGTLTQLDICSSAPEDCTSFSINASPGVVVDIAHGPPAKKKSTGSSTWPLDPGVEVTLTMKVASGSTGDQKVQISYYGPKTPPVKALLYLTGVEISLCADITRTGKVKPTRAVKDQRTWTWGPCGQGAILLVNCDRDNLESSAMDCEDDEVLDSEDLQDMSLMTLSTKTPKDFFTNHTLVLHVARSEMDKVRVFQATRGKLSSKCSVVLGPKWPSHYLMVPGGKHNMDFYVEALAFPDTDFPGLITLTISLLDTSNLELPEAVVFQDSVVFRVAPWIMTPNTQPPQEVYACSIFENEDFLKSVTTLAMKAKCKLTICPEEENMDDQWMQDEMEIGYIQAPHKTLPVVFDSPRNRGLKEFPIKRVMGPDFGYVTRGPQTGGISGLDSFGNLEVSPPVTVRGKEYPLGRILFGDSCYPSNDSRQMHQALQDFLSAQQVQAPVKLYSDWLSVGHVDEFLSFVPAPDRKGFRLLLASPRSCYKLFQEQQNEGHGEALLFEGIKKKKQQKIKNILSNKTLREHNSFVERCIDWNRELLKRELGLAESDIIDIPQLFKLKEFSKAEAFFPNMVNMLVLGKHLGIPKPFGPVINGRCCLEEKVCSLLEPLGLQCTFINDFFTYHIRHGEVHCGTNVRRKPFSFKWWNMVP

CCn1c(-c2nc3ccc(C(=O)N4CCCC(N)C4)cc3n2C)cc2ccccc21 (centres unmarked) [GSK106, (3-Aminopiperidin-1-yl)(2-(1-ethyl-1H–indol-2-yl)-1-methyl-1H-benzo[d]imidazol-6-yl)methanone]
Diffused NETs (human neutrophils): ineffective
Histone H3 citrullination (mouse neutrophils): ineffective
NET formation (mouse neutrophils): ineffective

CCn1c(-c2nc3cc(C(=O)N4CCC[C@@H](N)C4)cc(OC)c3n2C)cc2cccnc21 [GSK199, (R)-(3-Aminopiperidin-1-yl)(2-(1-ethyl-1H-pyrrolo[2,3-b]pyridin-2-yl)-7-methoxy-1-methyl-1H-benzo[d]imidazol-5-yl)methanone]
Off-target activity against a panel of 50 unrelated proteins [1]: negligible off-target activity
inhibition of histone deacetylases 1–11 [2]: < 50%
Activation of HDACs [2]: partial activation of HDACs 1 and 8 at high concentrations
Diffused NETs (human neutrophils): less marked inhibition
Histone H3 citrullination (mouse neutrophils): produced the same effect
NET formation (mouse neutrophils): produced the same effect
IC50 (PAD4; PAD4 FP Binding Assay IC50, 0 mM Ca, 0 mM Ca): 200 nM
IC50 (PAD4; PAD4 FP Binding Assay IC50, 2 mM Ca, 2 mM Ca): 1000 nM

COc1cc(C(=O)N2CC[C@@H](O)[C@@H](N)C2)cc2nc(-c3cc4ccccc4n3CC3CC3)n(C)c12 [GSK484, ((3S,4R)-3-Amino-4-hydroxypiperidin-1-yl)(2-(1-(cyclopropylmethyl)-1H-indol-2-yl)-7-methoxy-1-methyl-1H-benzo[d]imidazol-5-yl)methanone]
Off-target activity against a panel of 50 unrelated proteins [1]: negligible off-target activity
inhibition of histone deacetylases 1–11 [2]: < 50%
Activation of HDACs [2]: no activation across HDACs 1–11
Diffused NETs (human neutrophils): clear, statistically-significant reduction
Histone H3 citrullination (mouse neutrophils): dramatically diminished
NET formation (mouse neutrophils): dramatically diminished
